Converted amounts (≈) assume the structure as drawn.
Assays:
[1] = tested on: Staphylococcus fleurettii; assay: Antibacterial activity against mecA-negative Staphylococcus fleurettii SFMN01 by agar dilution method; format: functional; settings: Mammaliicoccus fleurettii
Summary of the method: (§1)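 MIC by agar dilution on Mueller-Hinton agar following CLSI guidelines. Resistance was assigned using CLSI breakpoints. Agents tested were oxacillin, ampicillin, ceftizoxime, ceftriaxone and cefoxitin. Strains were from animal or food sources and identified by hsp60 and/or sodA sequencing. mecA absence was assessed by PCR with degenerate primers for mecA and its homologues.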

[2] = tested on: Staphylococcus fleurettii; assay: Antibacterial activity against methicillin-resistant mecA-positive Staphylococcus fleurettii SFMP04 by agar dilution method; format: functional; settings: Mammaliicoccus fleurettii
Summary of the method: (§2)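 MIC by agar dilution on Mueller-Hinton agar per CLSI guidance; resistance judged against CLSI breakpoints. Strains were animal or food isolates (type strains for S. sciuri subspecies), typed by hsp60 and/or sodA sequencing; mecA homologue carriage checked by PCR with degenerate primers. Agents tested: oxacillin, ampicillin, ceftizoxime, ceftriaxone, cefoxitin.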

Staphylococcus vitulinus [3] = assay: Antibacterial activity against methicillin-resistant mecA-positive Staphylococcus vitulinus SVMP04 by agar dilution method; format: functional; settings: Mammaliicoccus vitulinus; summary of the method: as §2
[4] = tested on: Staphylococcus fleurettii; assay: Antibacterial activity against methicillin-resistant mecA-positive Staphylococcus fleurettii SFMP01(CCUG 43834T) by agar dilution method; format: functional; settings: Mammaliicoccus fleurettii; summary of the method: as §2
Staphylococcus vitulinus [5] = assay: Antibacterial activity against mecA-negative Staphylococcus vitulinus SVMN10 by agar dilution method; format: functional; settings: Mammaliicoccus vitulinus; summary of the method: as §1
Staphylococcus vitulinus [6] = assay: Antibacterial activity against mecA-negative Staphylococcus vitulinus SVMN07 by agar dilution method; format: functional; settings: Mammaliicoccus vitulinus; summary of the method: as §2
Staphylococcus vitulinus [7] = assay: Antibacterial activity against mecA-negative Staphylococcus vitulinus SVMN13 by agar dilution method; format: functional; settings: Mammaliicoccus vitulinus; summary of the method: as §1
[8] = Antibacterial activity against methicillin-resistant mecA-positive Staphylococcus sciuri subsp. sciuri ATCC 29062T by agar dilution method; format: functional; settings: Mammaliicoccus sciuri; summary of the method: as §2
Staphylococcus vitulinus [9] = assay: Antibacterial activity against mecA-negative Staphylococcus vitulinus SVMN04 by agar dilution method; format: functional; settings: Mammaliicoccus vitulinus; summary of the method: as §2
[10] = tested on: Staphylococcus fleurettii; assay: Antibacterial activity against methicillin-resistant mecA-positive Staphylococcus fleurettii SFMP02 by agar dilution method; format: functional; settings: Mammaliicoccus fleurettii; summary of the method: as §2
[11] = tested on: Staphylococcus fleurettii; assay: Antibacterial activity against methicillin-resistant mecA-positive Staphylococcus fleurettii SFMP08 by agar dilution method; format: functional; settings: Mammaliicoccus fleurettii; summary of the method: as §2
Staphylococcus vitulinus [12] = assay: Antibacterial activity against methicillin-resistant mecA-positive Staphylococcus vitulinus SVMP06 by agar dilution method; format: functional; settings: Mammaliicoccus vitulinus; summary of the method: as §2
Staphylococcus vitulinus [13] = assay: Antibacterial activity against mecA-negative Staphylococcus vitulinus SVMN06 by agar dilution method; format: functional; settings: Mammaliicoccus vitulinus; summary of the method: as §2
Staphylococcus vitulinus [14] = assay: Antibacterial activity against methicillin-resistant mecA-positive Staphylococcus vitulinus SVMP03 by agar dilution method; format: functional; settings: Mammaliicoccus vitulinus; summary of the method: as §2
Staphylococcus vitulinus [15] = assay: Antibacterial activity against mecA-negative Staphylococcus vitulinus SVMN11 by agar dilution method; format: functional; settings: Mammaliicoccus vitulinus; summary of the method: as §2
Staphylococcus vitulinus [16] = assay: Antibacterial activity against mecA-negative Staphylococcus vitulinus SVMN08 by agar dilution method; format: functional; settings: Mammaliicoccus vitulinus; summary of the method: as §1
Staphylococcus vitulinus [17] = assay: Antibacterial activity against mecA-negative Staphylococcus vitulinus SVMN02 by agar dilution method; format: functional; settings: Mammaliicoccus vitulinus; summary of the method: as §2
[18] = tested on: Staphylococcus fleurettii; assay: Antibacterial activity against methicillin-resistant mecA-positive Staphylococcus fleurettii SFMP06 by agar dilution method; format: functional; settings: Mammaliicoccus fleurettii; summary of the method: as §2
[19] = tested on: Staphylococcus fleurettii; assay: Antibacterial activity against mecA-negative Staphylococcus fleurettii SFMN02 by agar dilution method; format: functional; settings: Mammaliicoccus fleurettii; summary of the method: as §1
Staphylococcus vitulinus [20] = assay: Antibacterial activity against mecA-negative Staphylococcus vitulinus SVMN03 by agar dilution method; format: functional; settings: Mammaliicoccus vitulinus; summary of the method: as §1
[21] = tested on: Staphylococcus fleurettii; assay: Antibacterial activity against methicillin-resistant mecA-positive Staphylococcus fleurettii SFMP05 by agar dilution method; format: functional; settings: Mammaliicoccus fleurettii; summary of the method: as §2
Staphylococcus vitulinus [22] = assay: Antibacterial activity against mecA-negative Staphylococcus vitulinus SVMN09 by agar dilution method; format: functional; settings: Mammaliicoccus vitulinus; summary of the method: as §2
Staphylococcus vitulinus [23] = assay: Antibacterial activity against methicillin-resistant mecA-positive Staphylococcus vitulinus SVMP02 by agar dilution method; format: functional; settings: Mammaliicoccus vitulinus; summary of the method: as §2
[24] = tested on: Staphylococcus fleurettii; assay: Antibacterial activity against methicillin-resistant mecA-positive Staphylococcus fleurettii SFMP03 by agar dilution method; format: functional; settings: Mammaliicoccus fleurettii; summary of the method: as §2
[25] = tested on: Staphylococcus fleurettii; assay: Antibacterial activity against methicillin-resistant mecA-positive Staphylococcus fleurettii SFMP07 by agar dilution method; format: functional; settings: Mammaliicoccus fleurettii; summary of the method: as §2
Staphylococcus vitulinus [26] = assay: Antibacterial activity against mecA-negative Staphylococcus vitulinus SVMN12 by agar dilution method; format: functional; settings: Mammaliicoccus vitulinus; summary of the method: as §2
Mammaliicoccus lentus = assay: Antibacterial activity against mecA-negative Staphylococcus lentus ATCC 29070T by agar dilution method; format: functional; summary of the method: as §1
Staphylococcus vitulinus [27] = assay: Antibacterial activity against mecA-negative Staphylococcus vitulinus SVMN14 by agar dilution method; format: functional; settings: Mammaliicoccus vitulinus; summary of the method: as §2
Staphylococcus vitulinus [28] = assay: Antibacterial activity against methicillin-resistant mecA-positive Staphylococcus vitulinus SVMP01 by agar dilution method; format: functional; settings: Mammaliicoccus vitulinus; summary of the method: as §2
[29] = Antibacterial activity against methicillin-resistant mecA-positive Staphylococcus sciuri subsp. rodentium ATCC 700061T by agar dilution method; format: functional; settings: Mammaliicoccus sciuri; summary of the method: as §2
[30] = Antibacterial activity against mecA-positive Staphylococcus sciuri subsp. carnaticus ATCC 700058T by agar dilution method; settings: Mammaliicoccus sciuri
Staphylococcus vitulinus [31] = assay: Antibacterial activity against mecA-negative Staphylococcus vitulinus SVMN05 by agar dilution method; format: functional; settings: Mammaliicoccus vitulinus; summary of the method: as §2
Staphylococcus vitulinus [32] = assay: Antibacterial activity against mecA-negative Staphylococcus vitulinus SVMN01 (ATCC 51145T) by agar dilution method; format: functional; settings: Mammaliicoccus vitulinus; summary of the method: as §1
Staphylococcus vitulinus [33] = assay: Antibacterial activity against methicillin-resistant mecA-positive Staphylococcus vitulinus SVMP05 by agar dilution method; format: functional; settings: Mammaliicoccus vitulinus; summary of the method: as §2

SMILES	MIC [1] [µg/mL]	MIC [2] [µg/mL]	MIC (Staphylococcus vitulinus [3]) [µg/mL]	MIC [4] [µg/mL]	MIC (Staphylococcus vitulinus [5]) [µg/mL]	MIC (Staphylococcus vitulinus [6]) [µg/mL]	MIC (Staphylococcus vitulinus [7]) [µg/mL]	MIC [8] [µg/mL]	MIC (Staphylococcus vitulinus [9]) [µg/mL]	MIC [10] [µg/mL]	MIC [11] [µg/mL]	MIC (Staphylococcus vitulinus [12]) [µg/mL]	MIC (Staphylococcus vitulinus [13]) [µg/mL]	MIC (Staphylococcus vitulinus [14]) [µg/mL]	MIC (Staphylococcus vitulinus [15]) [µg/mL]	MIC (Staphylococcus vitulinus [16]) [µg/mL]	MIC (Staphylococcus vitulinus [17]) [µg/mL]	MIC [18] [µg/mL]	MIC [19] [µg/mL]	MIC (Staphylococcus vitulinus [20]) [µg/mL]	also measured
CO/N=C(\C(=O)N[C@@H]1C(=O)N2C(C(=O)O)=CCS[C@H]12)c1csc(N)n1 [CEFTIZOXIME]	2 (≈ 5.22 µM)	64 (≈ 167 µM)	0.5 (≈ 1.3 µM)	32 (≈ 83.5 µM)	0.25 (≈ 0.652 µM)	0.5 (≈ 1.3 µM)	0.25 (≈ 0.652 µM)	2 (≈ 5.22 µM)	0.5 (≈ 1.3 µM)	32 (≈ 83.5 µM)	32 (≈ 83.5 µM)	0.5 (≈ 1.3 µM)	0.5 (≈ 1.3 µM)	0.5 (≈ 1.3 µM)	1 (≈ 2.61 µM)	0.25 (≈ 0.652 µM)	1 (≈ 2.61 µM)	32 (≈ 83.5 µM)	2 (≈ 5.22 µM)	0.25 (≈ 0.652 µM)	MIC [21]: 4 µg/mL (≈ 10.4 µM); MIC (Staphylococcus vitulinus [22]): 0.5 µg/mL (≈ 1.3 µM); MIC (Staphylococcus vitulinus [23]): 0.5 µg/mL (≈ 1.3 µM); MIC [24]: 128 µg/mL (≈ 334 µM); MIC [25]: 4 µg/mL (≈ 10.4 µM); MIC (Staphylococcus vitulinus [26]): 0.5 µg/mL (≈ 1.3 µM); MIC (Mammaliicoccus lentus): 1 µg/mL (≈ 2.61 µM); MIC (Staphylococcus vitulinus [27]): 0.5 µg/mL (≈ 1.3 µM); MIC (Staphylococcus vitulinus [28]): 0.5 µg/mL (≈ 1.3 µM); MIC [29]: 2 µg/mL (≈ 5.22 µM); MIC [30]: 2 µg/mL (≈ 5.22 µM); MIC (Staphylococcus vitulinus [31]): 0.5 µg/mL (≈ 1.3 µM); MIC (Staphylococcus vitulinus [32]): 4 µg/mL (≈ 10.4 µM); MIC (Staphylococcus vitulinus [33]): 1 µg/mL (≈ 2.61 µM)
CO[C@@]1(NC(=O)Cc2cccs2)C(=O)N2C(C(=O)O)=C(COC(N)=O)CS[C@@H]21 [CEFOXITIN]	2 (≈ 4.68 µM)	4 (≈ 9.36 µM)	1 (≈ 2.34 µM)	2 (≈ 4.68 µM)	0.5 (≈ 1.17 µM)	2 (≈ 4.68 µM)	1 (≈ 2.34 µM)	2 (≈ 4.68 µM)	1 (≈ 2.34 µM)	1 (≈ 2.34 µM)	2 (≈ 4.68 µM)	1 (≈ 2.34 µM)	2 (≈ 4.68 µM)	2 (≈ 4.68 µM)	1 (≈ 2.34 µM)	0.25 (≈ 0.585 µM)	1 (≈ 2.34 µM)	2 (≈ 4.68 µM)	2 (≈ 4.68 µM)	0.5 (≈ 1.17 µM)	MIC [21]: 1 µg/mL (≈ 2.34 µM); MIC (Staphylococcus vitulinus [22]): 1 µg/mL (≈ 2.34 µM); MIC (Staphylococcus vitulinus [23]): 1 µg/mL (≈ 2.34 µM); MIC [24]: 8 µg/mL (≈ 18.7 µM); MIC [25]: 1 µg/mL (≈ 2.34 µM); MIC (Staphylococcus vitulinus [26]): 1 µg/mL (≈ 2.34 µM); MIC (Mammaliicoccus lentus): 2 µg/mL (≈ 4.68 µM); MIC (Staphylococcus vitulinus [27]): 0.5 µg/mL (≈ 1.17 µM); MIC (Staphylococcus vitulinus [28]): 2 µg/mL (≈ 4.68 µM); MIC [29]: 2 µg/mL (≈ 4.68 µM); MIC [30]: 2 µg/mL (≈ 4.68 µM); MIC (Staphylococcus vitulinus [31]): 1 µg/mL (≈ 2.34 µM); MIC (Staphylococcus vitulinus [32]): 2 µg/mL (≈ 4.68 µM); MIC (Staphylococcus vitulinus [33]): 1 µg/mL (≈ 2.34 µM)
